In ChEMBL document CHEMBL4406880, “Design, synthesis, and bioactivity of dihydropyrimidine derivatives as kinesin spindle protein inhibitors” (Bioorg Med Chem, 2019):

Key:
Format in all cases: functional
OVCAR-5 = test: Growth inhibition of human OVCAR5 cells assessed as growth percentage at 10 uM incubated for 48 hrs by sulforhodamine B assay relative to control; settings: OVCAR-5, 48 h, read-out: Activity
How it was run: (§1)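 NCI-60 single-dose screen. Cells were grown in RPMI 1640 with 5% FBS and 2 mM L-glutamine and plated at 5,000–40,000 cells/well. After an overnight preincubation at 37 °C in 5% CO2, compound was added at a final 10 µM from a DMSO stock, with DMSO/PBS controls. After 48 h, cells were TCA-fixed and stained with 0.4% SRB, and absorbance was read at 515 nm. Growth is given as a percentage of untreated control.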

EKVX = test: Growth inhibition of human EKVX cells assessed as growth percentage at 10 uM incubated for 48 hrs by sulforhodamine B assay relative to control; settings: read-out: Activity
How it was run: (§2)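 NCI-60 one-dose screen: cells in RPMI 1640 with 5% FBS and 2 mM L-glutamine, plated at 5,000–40,000 cells/well and preincubated 24 h at 37 °C, 5% CO2. Compound is added from a DMSO stock to a final 10 µM and incubated 48 h. Cells are TCA-fixed and stained with sulforhodamine B, read at 515 nm. Output is % growth versus untreated control, with a time-zero plate.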

MDA-MB-231 = test: Growth inhibition of human MDA-MB-231 cells assessed as growth percentage at 10 uM incubated for 48 hrs by sulforhodamine B assay relative to control; settings: MDA-MB-231, 48 h, read-out: Activity
How it was run: (§3)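 NCI-60 one-dose screen. Cells in RPMI 1640 with 5% FBS and 2 mM L-glutamine, seeded at 5,000–40,000 cells/well according to doubling time, and preincubated overnight at 37 °C, 5% CO2. A time-zero plate was TCA-fixed at drug addition. Compound from DMSO stock, final 10 µM, 48 h; DMSO vehicle controls. Fixation with TCA, 10% final (16% for suspension cells). SRB stain, Tris solubilization, A515. Result given as % growth versus untreated cells.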

UACC-62 = test: Growth inhibition of human UACC62 cells assessed as growth percentage at 10 uM incubated for 48 hrs by sulforhodamine B assay relative to control; settings: UACC-62, 48 h, read-out: Activity; how it was run: as §1
SK-MEL-28 = test: Growth inhibition of human SK-MEL-28 cells assessed as growth percentage at 10 uM incubated for 48 hrs by sulforhodamine B assay relative to control; settings: SK-MEL-28, 48 h, read-out: Activity; how it was run: as §1
SF-295 = test: Growth inhibition of human SF295 cells assessed as growth percentage at 10 uM incubated for 48 hrs by sulforhodamine B assay relative to control; settings: SF-295, 48 h, read-out: Activity; how it was run: as §1
OVCAR-3 = test: Growth inhibition of human OVCAR3 cells assessed as growth percentage at 10 uM incubated for 48 hrs by sulforhodamine B assay relative to control; settings: OVCAR-3, 48 h, read-out: Activity; how it was run: as §3
HOP-92 = test: Growth inhibition of human HOP92 cells assessed as growth percentage at 10 uM incubated for 48 hrs by sulforhodamine B assay relative to control; settings: HOP-92, 48 h, read-out: Activity; how it was run: as §3
MDA-MB-435 = test: Growth inhibition of human MDA-MB-435 cells assessed as growth percentage at 10 uM incubated for 48 hrs by sulforhodamine B assay relative to control; settings: MDA-MB-435, 48 h, read-out: Activity; how it was run: as §3
KM12 = test: Growth inhibition of human KM12 cells assessed as growth percentage at 10 uM incubated for 48 hrs by sulforhodamine B assay relative to control; settings: KM12, 48 h, read-out: Activity; how it was run: as §3
Malme-3M = test: Growth inhibition of human MALME-3M cells assessed as growth percentage at 10 uM incubated for 48 hrs by sulforhodamine B assay relative to control; settings: read-out: Activity; how it was run: as §3
CAKI-1 = test: Growth inhibition of human Caki1 cells assessed as growth percentage at 10 uM incubated for 48 hrs by sulforhodamine B assay relative to control; settings: CAKI-1, 48 h, read-out: Activity; how it was run: as §2
HOP-62 = test: Growth inhibition of human HOP62 cells assessed as growth percentage at 10 uM incubated for 48 hrs by sulforhodamine B assay relative to control; settings: HOP-62, 48 h, read-out: Activity; how it was run: as §3
NCI/ADR-RES = test: Growth inhibition of human NCI/ADR-RES cells assessed as growth percentage at 10 uM incubated for 48 hrs by sulforhodamine B assay relative to control; settings: read-out: Activity; how it was run: as §3
A498 = test: Growth inhibition of human A498 cells assessed as growth percentage at 10 uM incubated for 48 hrs by sulforhodamine B assay relative to control; settings: A498, 48 h, read-out: Activity; how it was run: as §2
SW-620 = test: Growth inhibition of human SW620 cells assessed as growth percentage at 10 uM incubated for 48 hrs by sulforhodamine B assay relative to control; settings: SW-620, 48 h, read-out: Activity; how it was run: as §1
HCT-15 = test: Growth inhibition of human HCT15 cells assessed as growth percentage at 10 uM incubated for 48 hrs by sulforhodamine B assay relative to control; settings: HCT-15, 48 h, read-out: Activity; how it was run: as §2
RPMI-8226 = test: Growth inhibition of human RPMI8226 cells assessed as growth percentage at 10 uM incubated for 48 hrs by sulforhodamine B assay relative to control; settings: RPMI-8226, 48 h, read-out: Activity; how it was run: as §1
A549 = test: Growth inhibition of human A549/ATCC cells assessed as growth percentage at 10 uM incubated for 48 hrs by sulforhodamine B assay relative to control; settings: A549, 48 h, read-out: Activity; how it was run: as §2
OVCAR-4 = test: Growth inhibition of human OVCAR4 cells assessed as growth percentage at 10 uM incubated for 48 hrs by sulforhodamine B assay relative to control; settings: OVCAR-4, 48 h, read-out: Activity; how it was run: as §3
CCRF-CEM = test: Growth inhibition of human CCRF-CEM cells assessed as growth percentage at 10 uM incubated for 48 hrs by sulforhodamine B assay relative to control; settings: read-out: Activity; how it was run: as §2
HT-29 = test: Growth inhibition of human HT-29 cells assessed as growth percentage at 10 uM incubated for 48 hrs by sulforhodamine B assay relative to control; settings: HT-29, 48 h, read-out: Activity; how it was run: as §3
SN12C = test: Growth inhibition of human SN12C cells assessed as growth percentage at 10 uM incubated for 48 hrs by sulforhodamine B assay relative to control; settings: read-out: Activity; how it was run: as §1
K562 = test: Growth inhibition of human K562 cells assessed as growth percentage at 10 uM incubated for 48 hrs by sulforhodamine B assay relative to control; settings: K562, 48 h, read-out: Activity; how it was run: as §3
HCT-116 = test: Growth inhibition of human HCT116 cells assessed as growth percentage at 10 uM incubated for 48 hrs by sulforhodamine B assay relative to control; settings: HCT-116, 48 h, read-out: Activity; how it was run: as §2
ACHN = test: Growth inhibition of human ACHN cells assessed as growth percentage at 10 uM incubated for 48 hrs by sulforhodamine B assay relative to control; settings: read-out: Activity; how it was run: as §2
PC-3 = test: Growth inhibition of human PC3 cells assessed as growth percentage at 10 uM incubated for 48 hrs by sulforhodamine B assay relative to control; settings: PC-3, 48 h, read-out: Activity; how it was run: as §1

Structure (SMILES)	growth at 10 µM (OVCAR-5)	growth at 10 µM (EKVX)	growth at 10 µM (MDA-MB-231)	growth at 10 µM (UACC-62)	growth at 10 µM (SK-MEL-28)	growth at 10 µM (SF-295)	growth at 10 µM (OVCAR-3)	growth at 10 µM (HOP-92)	growth at 10 µM (MDA-MB-435)	growth at 10 µM (KM12)	growth at 10 µM (Malme-3M)	growth at 10 µM (CAKI-1)	growth at 10 µM (HOP-62)	growth at 10 µM (NCI/ADR-RES)	growth at 10 µM (A498)	growth at 10 µM (SW-620)	growth at 10 µM (HCT-15)	growth at 10 µM (RPMI-8226)	growth at 10 µM (A549)	growth at 10 µM (OVCAR-4)	further results
CC1=C(C(=O)OC(C)C)C(c2ccc3c(c2)OCO3)NC(=O)N1 (racemic)	103%	96.1%	104%	94.9%	108%	104%	114%	111%	110%	106%	99.6%	93.9%	117%	105%	104%	109%	99.7%	101%	106%	103%	growth at 10 µM (CCRF-CEM): 113%; growth at 10 µM (HT-29): 103%; growth at 10 µM (SN12C): 92.3%; growth at 10 µM (K562): 119%; growth at 10 µM (HCT-116): 96.4%; growth at 10 µM (ACHN): 103%; growth at 10 µM (PC-3): 101%
CC1=C(C(=O)OCC(C)C)C(c2ccc3c(c2)OCO3)NC(=O)N1 (racemic)	104%	95.5%	106%	98.5%	113%	99.5%	117%	102%	109%	104%	99.8%	96.3%	114%	106%	121%	113%	101%	99.9%	109%	104%	growth at 10 µM (CCRF-CEM): 104%; growth at 10 µM (HT-29): 105%; growth at 10 µM (SN12C): 105%; growth at 10 µM (K562): 113%; growth at 10 µM (HCT-116): 105%; growth at 10 µM (ACHN): 105%; growth at 10 µM (PC-3): 92.2%
COCCOC(=O)C1=C(C)NC(=O)NC1c1ccc2c(c1)OCO2 (racemic)	101%	99.1%	98.8%	96%	112%	98.5%	110%	112%	101%	102%	99.8%	90.4%	108%	104%	87%	97%	101%	101%	101%	94.4%	growth at 10 µM (CCRF-CEM): 99%; growth at 10 µM (HT-29): 102%; growth at 10 µM (SN12C): 102%; growth at 10 µM (K562): 97.4%; growth at 10 µM (HCT-116): 107%; growth at 10 µM (ACHN): 107%; growth at 10 µM (PC-3): 98.8%
CC1=C(C(=O)OCc2ccccc2)C(c2ccc3c(c2)OCO3)NC(=O)N1 (racemic)	106%	95.8%	104%	86.6%	110%	95.3%	119%	92.3%	103%	105%	101%	89.5%	114%	97.7%	105%	109%	98.1%	89.1%	106%	91%	growth at 10 µM (CCRF-CEM): 103%; growth at 10 µM (HT-29): 109%; growth at 10 µM (SN12C): 101%; growth at 10 µM (K562): 107%; growth at 10 µM (HCT-116): 88.3%; growth at 10 µM (ACHN): 99.4%; growth at 10 µM (PC-3): 84.5%
COCCOC(=O)C1=C(C)NC(=S)NC1c1ccc2c(c1)OCO2 (racemic)	109%	105%	105%	102%	114%	105%	111%	108%	104%	100%	108%	99.8%	98%	103%	96.1%	106%	102%	105%	101%	103%	growth at 10 µM (CCRF-CEM): 104%; growth at 10 µM (HT-29): 96.7%; growth at 10 µM (SN12C): 104%; growth at 10 µM (K562): 91.8%; growth at 10 µM (HCT-116): 103%; growth at 10 µM (ACHN): 106%; growth at 10 µM (PC-3): 95.7%
CC1=C(C(=O)OCc2ccccc2)C(c2ccc3c(c2)OCO3)NC(=S)N1 (racemic)	100%	97.5%	105%	91.2%	106%	102%	98.4%	99%	93.6%	91.9%	115%	81.8%	106%	105%	72.8%	94.2%	96.5%	76.5%	93.7%	84.5%	growth at 10 µM (CCRF-CEM): 100%; growth at 10 µM (HT-29): 105%; growth at 10 µM (SN12C): 96.8%; growth at 10 µM (K562): 75.2%; growth at 10 µM (HCT-116): 93.1%; growth at 10 µM (ACHN): 98.9%; growth at 10 µM (PC-3): 85.2%
